According to ChEMBL document CHEMBL3286371, “wALADin benzimidazoles differentially modulate the function of porphobilinogen synthase orthologs” (J Med Chem, 2014):
The source made the active and inactive calls. The rule behind the calls is not given here.

Legend:
[1] = molecular target: Delta-aminolevulinic acid dehydratase (Pseudomonas aeruginosa (strain ATCC 15692 / PAO1 / 1C / PRS 101 / LMG12228), UniProt Q59643); assay: Stimulation of Pseudomonas aeruginosa PAO1 recombinant PBGS using 5-ALA as substrate
Summary of the method: (§1)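 His-tagged PaPBGS at 150 nM subunit in 100 mM Tris-HCl pH 8.0 with 1 mM MgCl2, 100 mM KCl and 0.2 mM 5-ALA, 10 min at 36 °C, with turnover at most 30%. Porphobilinogen read with Ehrlich's reagent. Activity normalized to 6.7% DMSO control as 100%. EC50 from variable-slope agonist fit.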

[2] = molecular target: T1, Delta-aminolevulinic acid dehydratase (Wolbachia sp. subsp. Brugia malayi (strain TRS), UniProt Q5GSR3); assay: Inhibition of C-terminal His-tagged Wolbachia PBGS using 5-ALA as substrate
T1 sequence (Q5GSR3 whole entry): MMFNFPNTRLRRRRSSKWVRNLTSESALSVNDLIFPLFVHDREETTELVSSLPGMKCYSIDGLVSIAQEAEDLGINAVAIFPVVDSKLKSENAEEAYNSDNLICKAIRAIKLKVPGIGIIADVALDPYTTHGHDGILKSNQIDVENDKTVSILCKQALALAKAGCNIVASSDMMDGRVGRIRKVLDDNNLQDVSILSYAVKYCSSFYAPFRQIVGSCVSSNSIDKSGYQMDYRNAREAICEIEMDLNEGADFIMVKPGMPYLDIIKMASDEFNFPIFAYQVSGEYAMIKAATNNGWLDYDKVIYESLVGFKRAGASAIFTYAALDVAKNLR

[3] = molecular target: Delta-aminolevulinic acid dehydratase (Pseudomonas aeruginosa (strain ATCC 15692 / PAO1 / 1C / PRS 101 / LMG12228)) (UniProt Q59643); assay: Stimulation of Pseudomonas aeruginosa PAO1 recombinant PBGS using 5-ALA as substrate relative to control; summary of the method: as §1
[4] = molecular target: T2, Delta-aminolevulinic acid dehydratase, chloroplastic (Pisum sativum, UniProt P30124); assay: Inhibition of Pisum sativum PBGS using 5-ALA as substrate; design: species or system Lathyrus oleraceus
T2 sequence (P30124 whole entry): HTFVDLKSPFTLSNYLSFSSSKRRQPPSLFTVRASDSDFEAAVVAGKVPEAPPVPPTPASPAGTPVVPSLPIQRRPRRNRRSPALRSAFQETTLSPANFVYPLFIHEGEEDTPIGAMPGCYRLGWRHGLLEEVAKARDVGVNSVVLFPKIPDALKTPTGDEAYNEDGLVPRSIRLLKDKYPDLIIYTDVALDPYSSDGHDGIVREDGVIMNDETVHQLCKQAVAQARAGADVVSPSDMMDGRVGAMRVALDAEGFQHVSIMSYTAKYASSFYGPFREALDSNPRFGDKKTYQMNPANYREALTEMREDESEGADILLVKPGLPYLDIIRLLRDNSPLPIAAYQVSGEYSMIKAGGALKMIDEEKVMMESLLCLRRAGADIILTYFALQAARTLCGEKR
Summary of the method: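 Pea (P. sativum) PBGS at 300 nM subunit in 100 mM BTP-HCl pH 8.5 with 1 mM MgCl2, 5 mM DTT and 0.2 mM 5-ALA, 15 min at 36 °C. Porphobilinogen detected with Ehrlich's reagent. Activity normalized to 6.7% DMSO control as 100%. IC50 from variable-slope normalized-response fit.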

[5] = molecular target: Delta-aminolevulinic acid dehydratase (Yersinia enterocolitica W22703) (UniProt F4MUJ9); assay: Stimulation of Yersinia enterocolitica recombinant PBGS expressed in Escherichia coli using 5-ALA as substrate relative to control
Summary of the method: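 Y. enterocolitica PBGS, expressed in E. coli from pET3, at 150 nM subunit in 100 mM BTP-HCl pH 8.0 with 1 mM MgCl2, 5 mM DTT, 100 mM KCl and 0.2 mM 5-ALA, 10 min at 36 °C. Porphobilinogen read with Ehrlich's reagent. Activity normalized to 6.7% DMSO control as 100%. EC50 from variable-slope agonist fit.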

[6] = molecular target: T3, Delta-aminolevulinic acid dehydratase (Homo sapiens, UniProt P13716); assay: Inhibition of human PBGS using 5-ALA as substrate
T3 sequence (P13716 whole entry): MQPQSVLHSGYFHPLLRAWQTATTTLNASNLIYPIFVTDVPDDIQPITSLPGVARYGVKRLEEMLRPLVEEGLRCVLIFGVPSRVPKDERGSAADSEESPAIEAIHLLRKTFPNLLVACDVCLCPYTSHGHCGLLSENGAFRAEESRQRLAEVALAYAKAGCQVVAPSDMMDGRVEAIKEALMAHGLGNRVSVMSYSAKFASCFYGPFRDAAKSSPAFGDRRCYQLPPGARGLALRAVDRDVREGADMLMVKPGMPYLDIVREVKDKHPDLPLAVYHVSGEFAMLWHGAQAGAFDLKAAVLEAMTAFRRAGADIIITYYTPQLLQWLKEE

[7] = Stimulation of Toxoplasma gondii recombinant PBGS using 5-ALA as substrate
Summary of the method: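 T. gondii PBGS, expressed from pET-21b in BL21 E. coli and purified, at 250 nM subunit in 100 mM Tris-HCl pH 8.0 with 1 mM MgCl2, 5 mM DTT and 0.2 mM 5-ALA, 20 min at 36 °C. Porphobilinogen detected with Ehrlich's reagent. Activity normalized to 6.7% DMSO control. EC50 by variable-slope agonist fit.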

[8] = molecular target: T4, Delta-aminolevulinic acid dehydratase (Escherichia coli (strain K12), UniProt P0ACB2); assay: Stimulation of Escherichia coli recombinant PBGS using 5-ALA as substrate
T4 sequence (P0ACB2 whole entry): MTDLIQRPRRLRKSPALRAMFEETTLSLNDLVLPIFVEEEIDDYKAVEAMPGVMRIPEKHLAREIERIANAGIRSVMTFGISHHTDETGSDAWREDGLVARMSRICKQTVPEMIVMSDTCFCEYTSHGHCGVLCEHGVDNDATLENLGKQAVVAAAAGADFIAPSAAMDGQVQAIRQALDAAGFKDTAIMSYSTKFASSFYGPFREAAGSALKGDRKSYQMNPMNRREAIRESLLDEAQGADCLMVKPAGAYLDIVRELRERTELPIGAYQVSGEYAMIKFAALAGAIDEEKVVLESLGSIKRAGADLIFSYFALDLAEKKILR
Summary of the method: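 E. coli PBGS at 200 nM subunit in 100 mM BTP-HCl pH 8.1 with 1 mM MgCl2, 10 μM ZnCl2, 5 mM DTT and 0.2 mM 5-ALA, 10 min at 36 °C. Porphobilinogen detected with Ehrlich's reagent. Activity normalized to control with 6.7% DMSO set at 100%. EC50 by log(agonist) vs response variable-slope fit.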

Toxoplasma gondii [9] = assay: Stimulation of Toxoplasma gondii recombinant PBGS using 5-ALA as substrate relative to control
Summary of the method: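 Recombinant T. gondii PBGS (hemB in pET-21b, expressed in BL21 E. coli) at 250 nM subunit in 100 mM Tris-HCl pH 8.0, 1 mM MgCl2, 5 mM DTT, with 200 μM 5-ALA, 20 min at 36 °C. Porphobilinogen was read with Ehrlich's reagent, and turnover was kept at or below 30%.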

[10] = molecular target: T5, Delta-aminolevulinic acid dehydratase (Drosophila melanogaster, UniProt Q9VTV9); assay: Inhibition of Drosophila melanogaster recombinant PBGS using 5-ALA as substrate
T5 sequence (Q9VTV9 whole entry): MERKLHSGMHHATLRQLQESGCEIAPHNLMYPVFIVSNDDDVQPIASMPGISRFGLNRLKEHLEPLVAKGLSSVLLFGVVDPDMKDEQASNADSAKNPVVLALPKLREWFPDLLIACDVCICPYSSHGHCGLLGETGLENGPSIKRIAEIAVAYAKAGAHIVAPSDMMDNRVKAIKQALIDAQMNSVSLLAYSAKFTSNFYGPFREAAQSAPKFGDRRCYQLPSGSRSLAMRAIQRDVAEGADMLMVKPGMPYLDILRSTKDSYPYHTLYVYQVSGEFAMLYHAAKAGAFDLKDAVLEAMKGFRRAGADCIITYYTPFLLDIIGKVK

[11] = molecular target: T6, Delta-aminolevulinic acid dehydratase (Escherichia coli (strain K12)) (UniProt P0ACB2); assay: Stimulation of Escherichia coli recombinant PBGS using 5-ALA as substrate at […]
T6 sequence (whole entry): T4 sequence (P0ACB2 whole entry)

[12] = molecular target: Delta-aminolevulinic acid dehydratase (Yersinia enterocolitica W22703) (UniProt F4MUJ9); assay: Inhibition of Yersinia enterocolitica recombinant PBGS expressed in Escherichia coli using 5-ALA as substrate at […]
Toxoplasma gondii [13] = assay: Inhibition of Toxoplasma gondii recombinant PBGS using 5-ALA as substrate at […]
[14] = molecular target: Delta-aminolevulinic acid dehydratase (Yersinia enterocolitica W22703) (UniProt F4MUJ9); assay: Stimulation of Yersinia enterocolitica recombinant PBGS expressed in Escherichia coli using 5-ALA as substrate at […]
[15] = molecular target: T6, Delta-aminolevulinic acid dehydratase (Escherichia coli (strain K12)); assay: Inhibition of Escherichia coli recombinant PBGS using 5-ALA as substrate at […]
[16] = molecular target: Delta-aminolevulinic acid dehydratase (Pseudomonas aeruginosa (strain ATCC 15692 / PAO1 / 1C / PRS 101 / LMG12228)) (UniProt Q59643); assay: Inhibition of Pseudomonas aeruginosa PAO1 recombinant PBGS using 5-ALA as substrate at […]
Toxoplasma gondii [17] = assay: Stimulation of Toxoplasma gondii recombinant PBGS using 5-ALA as substrate at […]
[18] = molecular target: Delta-aminolevulinic acid dehydratase (Pseudomonas aeruginosa (strain ATCC 15692 / PAO1 / 1C / PRS 101 / LMG12228)) (UniProt Q59643); assay: Stimulation of Pseudomonas aeruginosa PAO1 recombinant PBGS using 5-ALA as substrate at […]

Delta-aminolevulinic acid dehydratase (Yersinia enterocolitica W22703), sequence (F4MUJ9 as listed by the source): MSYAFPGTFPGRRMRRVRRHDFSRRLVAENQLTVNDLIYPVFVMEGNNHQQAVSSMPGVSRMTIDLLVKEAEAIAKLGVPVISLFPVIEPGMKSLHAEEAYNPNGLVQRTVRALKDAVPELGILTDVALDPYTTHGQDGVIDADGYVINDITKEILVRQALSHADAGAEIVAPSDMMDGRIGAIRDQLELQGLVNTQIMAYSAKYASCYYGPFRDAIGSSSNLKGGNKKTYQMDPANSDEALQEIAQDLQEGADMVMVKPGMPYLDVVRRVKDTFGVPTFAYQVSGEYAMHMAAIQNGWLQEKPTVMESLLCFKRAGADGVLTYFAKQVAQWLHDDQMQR
Delta-aminolevulinic acid dehydratase (Pseudomonas aeruginosa (strain ATCC 15692 / PAO1 / 1C / PRS 101 / LMG12228)), sequence (Q59643 whole entry): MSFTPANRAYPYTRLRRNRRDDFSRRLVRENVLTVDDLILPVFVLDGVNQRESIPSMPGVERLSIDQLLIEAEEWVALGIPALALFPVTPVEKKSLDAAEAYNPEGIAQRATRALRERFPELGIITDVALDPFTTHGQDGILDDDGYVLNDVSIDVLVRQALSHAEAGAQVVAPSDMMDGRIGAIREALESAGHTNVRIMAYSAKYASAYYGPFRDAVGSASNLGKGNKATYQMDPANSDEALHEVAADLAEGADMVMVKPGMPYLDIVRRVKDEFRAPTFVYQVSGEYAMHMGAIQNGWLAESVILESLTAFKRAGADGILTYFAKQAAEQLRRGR
Delta-aminolevulinic acid dehydratase (Pseudomonas aeruginosa (strain ATCC 15692 / PAO1 / 1C / PRS 101 / LMG12228), UniProt Q59643), sequence (Q59643 whole entry): as above

Row | Compound | EC50 [1] | IC50 [2] | Smax [3] | IC50 [4] | Smax [5] | IC50 [6] | EC50 [7] | EC50 [8] | Smax (Toxoplasma gondii [9]) | IC50 [10] | Smax [11] | inhibition [12] | inhibition (Toxoplasma gondii [13]) | Smax [14] | inhibition [15] | inhibition [16] | Smax (Toxoplasma gondii [17]) | Smax [18]
1 | O=C(O)c1ccc2c(c1)nc(CCNC(=O)c1cccs1)n2Cc1ccc(C(F)(F)F)cc1 | 68 µM | 38.6 µM | 140% | 44.3 µM | 142% | 637 µM | 37 µM | 39 µM | 118% | 1010 µM |  |  |  |  |  |  |  | 
2 | O=C(O)c1ccc2[nH]c(CCNC(=O)c3cccs3)nc2c1 |  | 500 µM |  | 114 µM |  |  |  |  |  | 448 µM | 100% | inactive | inactive | 100% | inactive | inactive | 100% | 100%
3 | O=C(O)c1ccc2c(c1)ncn2Cc1ccc(C(F)(F)F)cc1 |  | 87.7 µM |  | 43.1 µM |  | 173 µM |  |  |  | 620 µM | 100% | inactive | inactive | 100% | inactive | inactive | 100% | 100%
4 | O=C(O)c1ccc2c(c1)ncn2Cc1ccccc1C(F)(F)F |  | 293 µM |  | 64.3 µM |  | 145 µM |  |  |  | > 1000 µM | 100% | inactive | inactive | 100% | inactive | inactive | 100% | 100%
5 | O=C(O)c1ccc2[nH]cnc2c1 |  | 500 µM |  | > 500 µM |  | 511 µM |  |  |  | > 1000 µM | 100% | inactive | inactive | 100% | inactive | inactive | 100% | 100%
6 | COc1cccc(Cn2cnc3cc(C(=O)O)ccc32)c1 |  | 205 µM |  | 155 µM |  | 156 µM |  |  |  | 370 µM | 100% | inactive | inactive | 100% | inactive | inactive | 100% | 100%
